Results reported in ChEMBL document CHEMBL5236592, “Induction of Ferroptosis in Glioblastoma and Ovarian Cancers by a New Pyrrole Tubulin Assembly Inhibitor” (J Med Chem, 2022).
Activity calls are given as the source filed them.

Key:
Format in all cases: functional, organism-based
Conditions in all cases: time 40.0 day
U-87MG ATCC [1] = assay: Antitumor activity against human U-87 MG cells xenografted in BALB/C nu/nu mouse assessed as reduction in tumor growth at 25 mg/kg, ip administered every 2 days for 40 days
Method in brief: (§1)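 Female BALB/c nu/nu mice, 10 weeks old, 4 per group. Received subcutaneous U-87 MG or SKOV-3 cells (1 × 10^8 cells/mL, harvested in log phase). Dosed ip with 100 μL at 25 mg/kg every 2 days; controls got 100 μL saline on the same schedule. Sacrificed at 40 days; tumors weighed, volume = ab²/2. Tumor sections (6 μm, paraffin) stained by immunofluorescence for Ki67 or CD31 with Alexa Fluor 488 secondary.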

U-87MG ATCC [2] = assay: Induction of ferroptosis-mediated antitumor activity against human U-87 MG cells xenografted in BALB/C nu/nu mouse assessed as increase in lactic acid level in tumor at 25 mg/kg, ip administered every 2 days for 40 days by biochemical analysis
Method in brief: (§2)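 U-87 MG or SKOV-3 sc xenografts (1 × 10^8 cells/mL) in female BALB/c nu/nu mice, 4 per group. Given 25 mg/kg ip in 100 μL every 2 days, or saline. Tumors harvested on day 40 and assayed for LPO, MDA, lactic acid, total glutathione (GSH + GSSG), ATP and Fe2+.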

SK-OV-3 [3] = assay: Induction of ferroptosis-mediated antitumor activity against human SK-OV-3 cells xenografted in BALB/C nu/nu mouse assessed as reduction in total glutathione level in tumor at 25 mg/kg, ip administered every 2 days for 40 days by biochemical analysis; method in brief: as §2
SK-OV-3 [4] = assay: Induction of ferroptosis-mediated antitumor activity against human SK-OV-3 cells xenografted in BALB/C nu/nu mouse assessed as reduction in ATP level in tumor at 25 mg/kg, ip administered every 2 days for 40 days by biochemical analysis; method in brief: as §2
Mus musculus [5] = assay: Upregulation of Acsf2 mRNA expression in tumor of BALB/C nu/nu mouse xenografted with human U-87 MG cells at 25 mg/kg, ip administered every 2 days for 40 days by qPCR analysis
Method in brief: (§3)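 Female BALB/c nu/nu mice bearing sc U-87 MG or SKOV-3 xenografts were dosed ip at 25 mg/kg (100 μL) every 2 days, or given saline, and tumors were taken at day 40. RNA was extracted from about 20 mg of tissue. qPCR ran 40 cycles (95 °C 15 min; 94 °C 20 s; 60 °C 34 s) on a 69-gene panel. Fold change was by 2^–ΔΔCt, with ≥1.5 counted as increased.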

Mus musculus [6] = assay: Upregulation of ENDOG mRNA expression in tumor of BALB/C nu/nu mouse xenografted with human U-87 MG cells at 25 mg/kg, ip administered every 2 days for 40 days by qPCR analysis; method in brief: as §3
Mus musculus [7] = assay: Upregulation of Gclc mRNA expression in tumor of BALB/C nu/nu mouse xenografted with human U-87 MG cells at 25 mg/kg, ip administered every 2 days for 40 days by qPCR analysis; method in brief: as §3
Mus musculus [8] = assay: Upregulation of Alfm1 mRNA expression in tumor of BALB/C nu/nu mouse xenografted with human U-87 MG cells at 25 mg/kg, ip administered every 2 days for 40 days by qPCR analysis; method in brief: as §3
Mus musculus [9] = assay: Upregulation of Fancd2 mRNA expression in tumor of BALB/C nu/nu mouse xenografted with human U-87 MG cells at 25 mg/kg, ip administered every 2 days for 40 days by qPCR analysis; method in brief: as §3
Mus musculus [10] = assay: Upregulation of Acsl4 mRNA expression in tumor of BALB/C nu/nu mouse xenografted with human U-87 MG cells at 25 mg/kg, ip administered every 2 days for 40 days by qPCR analysis; method in brief: as §3
Mus musculus [11] = assay: Upregulation of Akr1c3 mRNA expression in tumor of BALB/C nu/nu mouse xenografted with human U-87 MG cells at 25 mg/kg, ip administered every 2 days for 40 days by qPCR analysis; method in brief: as §3
Mus musculus [12] = assay: Upregulation of Gpx4 mRNA expression in tumor of BALB/C nu/nu mouse xenografted with human U-87 MG cells at 25 mg/kg, ip administered every 2 days for 40 days by qPCR analysis
Method in brief: (§4)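 Female BALB/c nu/nu mice, 10 weeks old, 4 per group. Inoculated s.c. with 1 × 10^8 cells/mL of log-phase U-87 MG or SKOV-3 cells. Dosed i.p. with 100 μL at 25 mg/kg every 2 days; controls got 100 μL saline. Tumors harvested on day 40. RNA extracted from about 20 mg of tissue. qPCR panel of 69 genes, 40 cycles (94 °C 20 s, 60 °C 34 s). Analysed by 2–ΔΔCt; fold ≥1.5 taken as increased.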

Mus musculus [13] = assay: Upregulation of Cbs mRNA expression in tumor of BALB/C nu/nu mouse xenografted with human U-87 MG cells at 25 mg/kg, ip administered every 2 days for 40 days by qPCR analysis; method in brief: as §3
Mus musculus [14] = assay: Upregulation of Clsd1 mRNA expression in tumor of BALB/C nu/nu mouse xenografted with human U-87 MG cells at 25 mg/kg, ip administered every 2 days for 40 days by qPCR analysis; method in brief: as §3
Mus musculus [15] = assay: Upregulation of Ptgs2 mRNA expression in tumor of BALB/C nu/nu mouse xenografted with human SK-OV-3 cells at 25 mg/kg, ip administered every 2 days for 40 days by qPCR analysis; method in brief: as §4
Mus musculus [16] = assay: Upregulation of Rpl8 mRNA expression in tumor of BALB/C nu/nu mouse xenografted with human SK-OV-3 cells at 25 mg/kg, ip administered every 2 days for 40 days by qPCR analysis; method in brief: as §4
Mus musculus [17] = assay: Upregulation of FTH1 mRNA expression in tumor of BALB/C nu/nu mouse xenografted with human SK-OV-3 cells at 25 mg/kg, ip administered every 2 days for 40 days by qPCR analysis; method in brief: as §3
Mus musculus [18] = assay: Upregulation of Akr1c1 mRNA expression in tumor of BALB/C nu/nu mouse xenografted with human SK-OV-3 cells at 25 mg/kg, ip administered every 2 days for 40 days by qPCR analysis; method in brief: as §3
Mus musculus [19] = assay: Upregulation of Dpp4 mRNA expression in tumor of BALB/C nu/nu mouse xenografted with human SK-OV-3 cells at 25 mg/kg, ip administered every 2 days for 40 days by qPCR analysis; method in brief: as §3
Mus musculus [20] = assay: Upregulation of Nf22l2 mRNA expression in tumor of BALB/C nu/nu mouse xenografted with human SK-OV-3 cells at 25 mg/kg, ip administered every 2 days for 40 days by qPCR analysis; method in brief: as §4
U-87MG ATCC [21] = assay: Antitumor activity against human U-87 MG cells xenografted in BALB/C nu/nu mouse assessed as reduction in Ki67 expression in tumor at 25 mg/kg, ip administered every 2 days for 40 days by immunofluoresence staining based assay; method in brief: as §1
SK-OV-3 [22] = assay: Antitumor activity against human SK-OV-3 cells xenografted in BALB/C nu/nu mouse assessed as reduction in Ki67 expression in tumor at 25 mg/kg, ip administered every 2 days for 40 days by immunofluoresence staining based assay; method in brief: as §1

Measured: Activity

COc1cc(C(=O)c2cn(-c3ncccn3)cc2-c2ccco2)cc(OC)c1OC
active: all assays above
